Measured values: ChEMBL document CHEMBL1132577, “Conformational preferences in a benzodiazepine series of potent nonpeptide fibrinogen receptor antagonists” (J Med Chem, 1999)

Experiments:
[1] = organism: Homo sapiens; experiment: Inhibition of ADP-induced platelet aggregation in human platelet-rich plasma.; format: functional, organism-based
[2] = target: Integrin alpha-IIb/beta-3 (Homo sapiens, UniProt P05106+P08514); experiment: Fibrinogen receptor binding affinity was determined by assaying for inhibition of [3H]1 binding to purified Fibrinogen Receptor isolated from human platelets and reconstituted in liposomes
Sequence of Integrin alpha-IIb/beta-3 (P05106 27-788 limits assumed): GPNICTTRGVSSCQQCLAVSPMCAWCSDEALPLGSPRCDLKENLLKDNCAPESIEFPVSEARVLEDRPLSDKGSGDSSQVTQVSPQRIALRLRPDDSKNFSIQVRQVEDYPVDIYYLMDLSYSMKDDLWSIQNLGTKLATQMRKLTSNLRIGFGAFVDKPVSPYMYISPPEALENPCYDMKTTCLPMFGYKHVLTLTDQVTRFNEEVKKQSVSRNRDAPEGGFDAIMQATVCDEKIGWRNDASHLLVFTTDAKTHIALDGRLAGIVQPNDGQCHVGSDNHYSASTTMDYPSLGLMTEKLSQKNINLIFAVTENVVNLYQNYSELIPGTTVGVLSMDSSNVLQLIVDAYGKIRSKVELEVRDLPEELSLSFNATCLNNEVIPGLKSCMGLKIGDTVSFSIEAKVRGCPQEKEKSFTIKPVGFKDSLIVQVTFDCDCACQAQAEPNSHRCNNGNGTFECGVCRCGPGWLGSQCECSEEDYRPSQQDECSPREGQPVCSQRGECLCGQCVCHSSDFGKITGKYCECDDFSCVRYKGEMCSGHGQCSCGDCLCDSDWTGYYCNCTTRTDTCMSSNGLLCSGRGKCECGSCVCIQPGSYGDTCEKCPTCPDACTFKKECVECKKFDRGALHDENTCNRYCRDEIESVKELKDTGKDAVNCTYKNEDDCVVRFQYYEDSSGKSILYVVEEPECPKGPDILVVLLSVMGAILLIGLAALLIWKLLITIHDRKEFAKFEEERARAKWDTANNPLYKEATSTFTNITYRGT
Sequence of Integrin alpha-IIb/beta-3 (P08514 32-887 limits assumed): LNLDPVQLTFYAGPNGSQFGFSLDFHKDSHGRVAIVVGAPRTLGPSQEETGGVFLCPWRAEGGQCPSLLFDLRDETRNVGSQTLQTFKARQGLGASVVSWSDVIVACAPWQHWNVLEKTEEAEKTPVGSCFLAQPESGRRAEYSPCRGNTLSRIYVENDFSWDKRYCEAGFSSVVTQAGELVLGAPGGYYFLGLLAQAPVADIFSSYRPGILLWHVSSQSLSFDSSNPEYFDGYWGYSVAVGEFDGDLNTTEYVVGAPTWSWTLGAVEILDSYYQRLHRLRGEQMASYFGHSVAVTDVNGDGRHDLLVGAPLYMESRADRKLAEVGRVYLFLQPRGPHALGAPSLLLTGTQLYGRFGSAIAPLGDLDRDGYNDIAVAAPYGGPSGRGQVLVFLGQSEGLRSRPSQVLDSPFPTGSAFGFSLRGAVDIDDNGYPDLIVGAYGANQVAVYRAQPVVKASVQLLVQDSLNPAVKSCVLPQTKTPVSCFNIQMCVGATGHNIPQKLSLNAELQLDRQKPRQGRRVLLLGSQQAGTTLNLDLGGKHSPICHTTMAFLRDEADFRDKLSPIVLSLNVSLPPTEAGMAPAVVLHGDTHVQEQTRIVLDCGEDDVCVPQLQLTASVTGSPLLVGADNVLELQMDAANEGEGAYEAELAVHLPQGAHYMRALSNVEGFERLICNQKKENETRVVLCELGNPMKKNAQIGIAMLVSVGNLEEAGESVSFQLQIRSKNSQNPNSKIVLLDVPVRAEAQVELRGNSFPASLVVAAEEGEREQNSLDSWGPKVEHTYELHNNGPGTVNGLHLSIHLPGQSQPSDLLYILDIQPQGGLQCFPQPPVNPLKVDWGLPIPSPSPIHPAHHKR
Sequence of Integrin alpha-IIb/beta-3 (P08514 891-1039 limits assumed): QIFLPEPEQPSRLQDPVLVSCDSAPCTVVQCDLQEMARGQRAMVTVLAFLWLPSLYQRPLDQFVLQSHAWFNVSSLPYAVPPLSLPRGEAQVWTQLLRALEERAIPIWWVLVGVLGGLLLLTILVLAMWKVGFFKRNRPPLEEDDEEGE
Method in brief: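 Competition binding of the tritiated ligand [³H]-1 to the fibrinogen receptor glycoprotein complex GPIIb/IIIa, purified from human platelets and reconstituted into liposomes. The read-out is inhibition of radioligand binding.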

SMILES	IC50 [1] [nM]	Ki [2] [nM]
N=C(N)c1ccc(NC(=O)c2ccc3c(c2)NC(CC(=O)O)CCC3)cc1 (configuration not stated)	3900	
O=C(O)CC1Nc2cc(/C=C\CCC3CCNCC3)ccc2CN(CCc2ccccc2)C1=O (configuration not stated)	7400	750
O=C(O)CC1Nc2cc(/C=C/CCC3CCNCC3)ccc2CN(CCc2ccccc2)C1=O (configuration not stated)	175	19
N=C(N)c1ccc(C(=O)Nc2ccc3c(c2)CN(CC(=O)O)C(=O)NC3)cc1	23000	
N=C(N)c1ccc(NC(=O)c2ccc3c(c2)N[C@H](CC(=O)O)C(=O)N(CCc2ccccc2)C3)cc1	2200	500
N=C(N)c1ccc(NC(=O)c2cccc(NC(CC(=O)O)C(=O)O)c2)cc1 (configuration not stated)	4700	
O=C(O)CC1Nc2cc(C(=O)NCCC3CCNCC3)ccc2CN(CCc2ccccc2)C1=O (configuration not stated)	510	4.7
N=C(N)c1ccc(C(=O)Nc2ccc3c(c2)NC(CC(=O)O)CN(CCc2ccccc2)C3=O)cc1 (configuration not stated)	> 200000	
CN(C(=O)c1ccc2c(c1)CN(CC(=O)O)C(=O)CC2)c1ccc(C(=N)N)cc1	> 200000	> 50000
O=C(O)CC1Nc2cc(CCCCC3CCNCC3)ccc2CN(CCc2ccccc2)C1=O (configuration not stated)	930	80
N=C(N)c1ccc(C(=O)Nc2ccc3c(c2)CN(CCC(=O)O)C(=O)CN3)cc1	2100	290
N=C(N)c1ccc(C(=O)Nc2ccc3c(c2)CN(CC(=O)O)C(=O)CN3)cc1	3100	1200
CN(CCC1CCNCC1)C(=O)c1ccc2c(c1)NC(CC(=O)O)C(=O)N(CCc1ccccc1)C2 (configuration not stated)	15	1.9
N=C(N)c1ccc(NC(=O)c2ccc3c(c2)NC(CC(=O)O)CN(CCc2ccccc2)C3=O)cc1 (configuration not stated)	8300	800
CN(C(=O)c1ccc2c(c1)CN(CCC(=O)O)C(=O)CC2)c1ccc(C(=N)N)cc1	> 200000	22500
N=C(N)c1ccc(C(=O)Nc2ccc3c(c2)NC(CC(=O)O)C(=O)N(CCc2ccccc2)C3)cc1 (configuration not stated)	130	2
N=C(N)c1ccc(NC(=O)c2ccc3c(c2)NC(CC(=O)O)CN(CCc2ccccc2)C3)cc1 (configuration not stated)	3000	540
N=C(N)c1ccc(NC(=O)c2ccc3c(c2)N[C@@H](CC(=O)O)C(=O)N(CCc2ccccc2)C3)cc1	34	2
